Measured values: article PMC2885444 (The Biochemical journal, 2009)

Key:
[1] = system: PHD fingers of BHC80 and AIRE (mutants); conditions: aspartate to alanine or hydrophobic residue to tryptophan; ref [17],[27]; cited from earlier work
CHD4 PHD2 C460W mutant = CHD4 PHD2 C460W mutant (Homo sapiens, UniProt Q14839, C463W); experiment: NMR titration, C460W mutant; format: binding
Procedure, shortened: (§1)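 Point mutant of the PHD2 finger was made by PCR mutagenesis and expressed as a GST fusion in E. coli BL21(DE3) pLysS on ¹⁵NH₄Cl minimal medium. It was purified on glutathione beads, tag-cleaved, then held in 20 mM Tris pH 6.8–7.5, 150 mM NaCl, 10 mM DTT and 1 mM NaN₃. ¹H,¹⁵N HSQC was run at 500 MHz with increasing 12-mer histone tail peptides. Kd came from a nonlinear least-squares fit of normalized shift changes.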

CHD4 PHD2 finger = CHD4 PHD2 finger (Homo sapiens, UniProt Q14839); experiment: NMR titration; format: binding; conditions: for NMR exchange regime: 1H,15N HSQC titration, NMR time scale
CHD4 PHD2 E447A mutant = CHD4 PHD2 E447A mutant (Homo sapiens, UniProt Q14839, E450A); experiment: NMR titration, E447A mutant; format: binding
Procedure, shortened: as §1

[2] = system: CHD4 PHD2 finger (GST-fusion); format: binding; conditions: C-terminal biotinylated peptides (residues 1–21; H3K27/H3K36 residues 21–44), streptavidin–Sepharose beads, 50 mM Tris pH 7.5, 150 mM NaCl, 0.05% Nonidet P-40; anti-GST HRP detection
CHD4 PHD2 F448A mutant = experiment: Binding and NMR of F448A mutant; conditions: F448A mutant vs wild-type
Procedure, shortened: as §1

[3] = system: CHD4 PHD2 finger, Asp^454 substituted with valine; experiment: Binding of PHD2 with Asp454 substituted with valine; conditions: Asp454 to valine mutant

CHD4 PHD2 finger, sequence (Q14839 449-496 limits assumed): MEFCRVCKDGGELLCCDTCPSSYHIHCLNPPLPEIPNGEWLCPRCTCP
CHD4 PHD2 E447A mutant, sequence (Q14839 449-496 E450A limits assumed): as the sequence (Q14839 449-496 limits assumed) above, with E2A counted along it
CHD4 PHD2 C460W mutant, sequence (Q14839 449-496 C463W limits assumed): as the sequence (Q14839 449-496 limits assumed) above, with C15W counted along it

unmodified H3: unmodified histone H3 N-terminal tail peptide (residues 1–21 biotinylated in pull-down; 12-mer in NMR)
Interaction with mutant PHD fingers [1]: abolish interactions | Kd (CHD4 PHD2 C460W mutant; C460W mutant): 3700 µM | Binding compared with wild-type (CHD4 PHD2 C460W mutant; C460W mutant vs wild-type): significantly weaker | NMR exchange regime (CHD4 PHD2 finger): intermediate-to-fast exchange regime | Kd (CHD4 PHD2 E447A mutant; E447A mutant): 900 µM | Binding compared with wild-type (CHD4 PHD2 E447A mutant; E447A mutant vs wild-type): significantly weaker

H3K4me1: histone H3 mono-methylated at Lys^4
Binding in pull-down (Western blot) [2]: significantly weaker

H3K9me1: histone H3 mono-methylated at Lys^9
Binding in pull-down (Western blot) [2]: able to recognize

H3K9me3: histone H3 tri-methylated at Lys^9
Binding compared with wild-type (CHD4 PHD2 F448A mutant): more weakly | Binding compared with wild-type [3]: significantly compromised | NMR exchange regime (CHD4 PHD2 finger): intermediate-to-fast exchange regime

H3K9ac: histone H3 acetylated at Lys^9 (20-mer, Anaspec, in NMR; residues 1–21 in pull-down)
Binding compared with wild-type (CHD4 PHD2 F448A mutant): more weakly | NMR exchange regime (CHD4 PHD2 finger): intermediate-to-fast exchange regime

H3K4me3: histone H3 tri-methylated at Lys^4
Binding in pull-down (Western blot) [2]: significantly weaker | NMR exchange regime (CHD4 PHD2 finger): fast exchange regime

H3(3-10): peptide comprising residues Thr^3–Ser^10 but lacking Ala^1 and Arg^2 (TKQTARKS)
NMR changes on titration (CHD4 PHD2 finger; wild-type PHD2, even a 10-fold excess of peptide): no changes
